Test results reported in ChEMBL document CHEMBL3739352, “Anticonvulsant activity, crystal structures, and preliminary safety evaluation of N-trans-cinnamoyl derivatives of selected (un)modified aminoalkanols” (Eur J Med Chem, 2016).
The source made the active and inactive calls. The calls are words filed in the database; no cut-off is given here.

What was measured:
[1] = tested on: Rattus norvegicus; test: Anticonvulsant activity in po dosed Sprague-Dawley rat assessed as protection against subcutaneous dosed pentetrazol-induced seizures after 0.5 hrs; type: functional
Method in brief: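 Sprague-Dawley rats received graded oral doses suspended or dissolved in 0.5% methylcellulose. Challenge was maximal electroshock or subcutaneous pentetrazol at the stated time after dosing.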

[2] = tested on: Mus musculus; test: Anticonvulsant activity in ip dosed albino Carworth Farms No.1 mouse assessed as protection against subcutaneous dosed pentetrazol-induced seizures after 0.25 hrs; type: functional; conditions: Carworth Farms No.1, 0.25 h
Method in brief: (§1)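 Quantitative i.p. evaluation in Carworth Farms No.1 albino mice, with graded doses in 0.5% methylcellulose. MES, scPTZ or 6-Hz (32 mA) seizure tests were run at 0.25 h.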

[3] = tested on: Salmonella typhimurium; test: Mutagenicity in Salmonella typhimurium TA98 assessed as number of revertants at 10 ug/plate by Ames test (reference value: 23 +/- 3); type: toxicity, organism-based; conditions: salmonella enterica subsp. enterica serovar typhimurium
[4] = in vitro; conditions: human, HepG2 cells
[5] = in vitro; conditions: human, HepG2 cells; remark: listed apart in the source
[6] = in vitro; conditions: human, HepG2 cells; remark: listed apart in the source
[7] = in vitro; conditions: human, HepG2 cells; remark: listed apart in the source
[8] = Hepatotoxicity against human HepG2 cells assessed as cell viability at 50 uM after 24 hrs by MTT assay relative to control
[9] = Hepatotoxicity against human HepG2 cells assessed as cell viability at 25 uM after 24 hrs by MTT assay relative to control; type: toxicity, cell-based; conditions: read-out: Activity
Method in brief: (§2)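 HepG2 cells (EMEM, 10% FBS, 37 °C, 5% CO₂) were seeded at 1 × 10⁴ per well and cultured overnight. They were then exposed to increasing compound concentrations for 24 h. MTT reagent was added for 3 h and formazan crystals dissolved before reading. Data are mean ± SD of at least three independent experiments, relative to untreated control.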

[10] = Hepatotoxicity against human HepG2 cells assessed as cell viability at 10 uM after 24 hrs by MTT assay relative to control; type: toxicity, cell-based; conditions: read-out: Activity; method in brief: as §2
[11] = Hepatotoxicity against human HepG2 cells assessed as cell viability at 100 uM after 24 hrs by MTT assay relative to control
[12] = tested on: Mus musculus; test: Anticonvulsant activity in albino Carworth Farms No.1 mouse assessed as protection against 6-Hz electroshock-induced seizures at 100 mg/kg, ip after 0.25 hrs; type: functional, organism-based
Method in brief: (§3)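 Carworth Farms No.1 albino mice were dosed i.p. at 100 mg/kg (0.5% methylcellulose solution or suspension). 6-Hz seizures were induced at 32 mA at 0.25, 0.5, 1.0, 2.0 and 4 h after injection. Results are given as animals protected / animals tested.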

[13] = Lipophilicity of the compound using 75% methanol in water at 1 mg/ml by RT-TLC analysis; type: physicochemical; conditions: buffer
Method in brief: (§4)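 Reversed-phase TLC with a methanol–water mobile phase at the stated methanol content (v/v). Compounds were spotted from 1 mg/mL methanol solutions after 1 h chamber saturation and located under UV light. Rf was measured and RM = log(1/Rf − 1) calculated.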

[14] = tested on: Mus musculus; test: Neurotoxicity in albino Carworth Farms No.1 mouse at 30 mg/kg, ip after 4 hrs by rotarod test; type: toxicity, organism-based; conditions: in vivo
Method in brief: (§5)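 Mice (albino Carworth Farms No.1) were dosed i.p. at 30, 100 or 300 mg/kg in 0.5% methylcellulose. They were tested 0.5 and 4 h later on a 1-inch knurled rod rotating at 6 rpm. Neurotoxicity was scored if a mouse could not stay on the rod for at least 1 min in each of three trials. Results are given as animals toxic/animals tested, with deaths noted.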

[15] = tested on: Mus musculus; test: Anticonvulsant activity in albino Carworth Farms No.1 mouse assessed as protection against 6-Hz electroshock-induced seizures at 100 mg/kg, ip after 0.5 hrs; type: functional, organism-based; method in brief: as §3
[16] = Lipophilicity of the compound using 65% methanol in water at 1 mg/ml by RT-TLC analysis; type: physicochemical; conditions: buffer; method in brief: as §4
[17] = tested on: Mus musculus; test: Anticonvulsant activity in albino Carworth Farms No.1 mouse assessed as protection against subcutaneous dosed pentetrazol-induced seizures at 100 mg/kg, ip after 4 hrs; type: functional, organism-based
Method in brief: (§6)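 Mouse i.p. screen in Carworth Farms No.1 albino mice at 30, 100 or 300 mg/kg in 0.5% methylcellulose. Testing was at 0.5 and 4 h after injection, by maximal electroshock or by subcutaneous pentetrazol challenge. Scoring was number protected / number used.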

[18] = Lipophilicity of the compound using 90% methanol in water at 1 mg/ml by RT-TLC analysis; type: physicochemical; conditions: buffer; method in brief: as §4
[19] = Lipophilicity of the compound using 85% methanol in water at 1 mg/ml by RT-TLC analysis; type: physicochemical; conditions: buffer; method in brief: as §4
[20] = tested on: Mus musculus; test: Anticonvulsant activity in albino Carworth Farms No.1 mouse assessed as protection against 6-Hz electroshock-induced seizures at 100 mg/kg, ip after 1 hr; type: functional, organism-based; method in brief: as §3
[21] = tested on: Mus musculus; test: Anticonvulsant activity in albino Carworth Farms No.1 mouse assessed as protection against 6-Hz electroshock-induced seizures at 100 mg/kg, ip after 4 hrs; type: functional, organism-based; method in brief: as §3
[22] = tested on: Mus musculus; test: Anticonvulsant activity in albino Carworth Farms No.1 mouse assessed as protection against subcutaneous dosed pentetrazol-induced seizures at 100 mg/kg, ip after 0.5 hrs; type: functional, organism-based; method in brief: as §6
[23] = tested on: Mus musculus; test: Anticonvulsant activity in albino Carworth Farms No.1 mouse assessed as protection against maximal electroshock-induced seizures at 100 mg/kg, ip after 0.5 hrs; type: functional, organism-based; method in brief: as §6
[24] = tested on: Mus musculus; test: Neurotoxicity in albino Carworth Farms No.1 mouse at 100 mg/kg, ip after 4 hrs by rotarod test; type: toxicity, organism-based; conditions: in vivo; method in brief: as §5
[25] = Lipophilicity of the compound using 95% methanol in water at 1 mg/ml by RT-TLC analysis; type: physicochemical; conditions: buffer; method in brief: as §4
[26] = tested on: Mus musculus; test: Anticonvulsant activity in albino Carworth Farms No.1 mouse assessed as protection against maximal electroshock-induced seizures at 100 mg/kg, ip after 4 hrs; type: functional, organism-based; method in brief: as §6
[27] = tested on: Mus musculus; test: Anticonvulsant activity in albino Carworth Farms No.1 mouse assessed as protection against 6-Hz electroshock-induced seizures at 100 mg/kg, ip after 2 hrs; type: functional, organism-based; method in brief: as §3
[28] = tested on: Mus musculus; test: Neurotoxicity in albino Carworth Farms No.1 mouse at 300 mg/kg, ip after 4 hrs by rotarod test; type: toxicity, organism-based; conditions: in vivo; method in brief: as §5
[29] = Lipophilicity of the compound at 1 mg/ml by RT-TLC analysis relative to 0% methanol; type: physicochemical; conditions: methanol/water
Method in brief: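 Reversed-phase TLC used methanol–water mobile phases of 95–65% methanol. Compounds were applied from 1 mg/mL methanol solutions after 1 h chamber saturation, with UV detection. RM = log(1/Rf − 1) was calculated at each methanol level and extrapolated linearly (RM = RM0 + bC) to 0% methanol to give RM0.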

[30] = tested on: Mus musculus; test: Neurotoxicity in albino Carworth Farms No.1 mouse at 100 mg/kg, ip after 0.5 hrs by rotarod test; type: toxicity, organism-based; conditions: in vivo; method in brief: as §5
[31] = tested on: Mus musculus; test: Anticonvulsant activity in ip dosed albino Carworth Farms No.1 mouse assessed as protection against 6-Hz electroshock-induced seizures after 0.25 hrs; type: functional; conditions: Carworth Farms No.1, ip; method in brief: as §1

NC(=O)N1c2ccccc2C=Cc2ccccc21 [CARBAMAZEPINE]
ED50 [1]: > 250 mg/kg | ED50 [2]: > 50 mg/kg

Nc1ccc([N+](=O)[O-])cc1N
Activity [3]: 647

COc1cccc2c1C(=O)c1c(O)c3c(c(O)c1C2=O)C[C@@](O)(C(=O)CO)C[C@@H]3O[C@H]1C[C@H](N)[C@H](O)[C@H](C)O1 [DOXORUBICIN]
viability at 24 h, 50 µM [4]: 75% | viability at 24 h, 25 µM [5]: 83% | viability at 24 h, 10 µM [6]: 91% | viability at 24 h, 100 µM [7]: 48% | viability at 24 h, 50 µM [8]: 51.6% | viability at 24 h, 25 µM [9]: 65.3% | viability at 24 h, 10 µM [10]: 77.4% | viability at 24 h, 100 µM [11]: 44.9%

CC(NC(=O)/C=C/c1ccccc1)C(=O)NCN1CCCCC1 (racemic)
Activity [12]: inactive | Rm [13]: 0.1 | Activity [14]: Non-toxic | Activity [15]: inactive | Rm [16]: 0.5 | Activity [17]: inactive | Rm [18]: -0.27 | Rm [19]: -0.02 | Activity [20]: inactive | Activity [21]: inactive | Activity [22]: inactive | Activity [23]: inactive | Activity [24]: Non-toxic | Rm [25]: -0.39 | Activity [26]: inactive | Activity [27]: inactive | Activity [28]: Non-toxic | Rm [29]: 1.758 | Activity [30]: Non-toxic

CCCC(CCC)C(=O)O [VALPROIC ACID]
ED50 [1]: 646 mg/kg | ED50 [2]: 220 mg/kg | ED50 [31]: 126 mg/kg
